This note sets out measurements from ChEMBL document CHEMBL3044620, “Cinnamic acid inhibits growth but stimulates production of pathogenesis factors by in vitro cultures of Fusarium oxysporum f.sp. niveum” (2008).

The subject of one assay is Neurospora crassa. In words: Growth inhibition of Neurospora crassa assessed as inhibition of mycelial growth at 200 mg/L. The format is functional. To be noted: read-out: GI.
Assay [1] relates to Fusarium oxysporum f. sp. niveum. In words: Growth inhibition of Fusarium oxysporum f. sp. niveum assessed as reduction in hyphal growth measured 7 days post compound treatment. The format is functional, organism-based.
Assay [2] shares this test system. In words: Growth inhibition of Fusarium oxysporum f. sp. niveum assessed as reduction in conidial germination measured […]. In kind it is functional, organism-based. A digest of the protocol: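 Conidia came from a 7-day liquid culture (28 °C), collected by filtration and diluted in sterile water. 0.1 mL was spread on 2% water agar plates containing cinnamic acid (200–1600 mg L-1; water control) and incubated at 28 °C for 3 days. Colonies were counted daily. Three replicate plates per treatment.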

The test system is the same in assay [3]. In words: Stimulation of cellulase activity in Fusarium oxysporum f. sp. niveum at 1600 mg/L measured 7 days post compound treatment by DNS method (reference value: 0.03 +/- 0.1 umol/min/ml). In kind it is functional.
Assay [4] shares this test system. In words: Stimulation of proteinase activity in Fusarium oxysporum f. sp. niveum at 1600 mg/L measured 7 days post compound treatment. The format is functional.
Assay [5] shares this test system. In words: Stimulation of amylase activity in Fusarium oxysporum f. sp. niveum at 400 mg/L measured 7 days post compound treatment by DNS method (reference value: 3.7 +/- 0.5 umol/min/ml). In kind it is functional.
Assay [6] shares this test system. In words: Growth inhibition of Fusarium oxysporum f. sp. niveum assessed as reduction in sporulation measured 7 days post compound treatment. The format is functional, organism-based. A digest of the protocol: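 FON was grown 7 days in modified Bilay and Joffe's medium (4.0 g sodium carboxymethyl cellulose, pH 4) with cinnamic acid at 200–1600 mg L-1 or a water control. Broth was diluted 10-5–10-7, and 0.1 mL was spread on PDA and incubated in the dark at 28 °C for 4 days. Colonies were counted and converted to conidia per culture. Three replicates, mean ± SE.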

For assay [7] the test system is unchanged. In words: Stimulation of cellulase activity in Fusarium oxysporum f. sp. niveum at 1600 mg/L measured 7 days post compound treatment by DNS method. In kind it is functional.
Assay [8] has the same test system. In words: Stimulation of mycotoxin production in Fusarium oxysporum f. sp. niveum at 1600 mg/L measured 7 days post compound treatment by spectrophotometry (reference value: 26.9 +/- 4.9 ug/mL). The format is functional.
Assay [9] has the same test system. In words: Growth inhibition of Fusarium oxysporum f. sp. niveum assessed as colony diameter at 1600 mg/L measured 7 days post compound treatment (reference value: 7.0 +/- 0.63 cm). In kind it is functional.
The test system is the same in assay [10]. In words: Stimulation of proteinase activity in Fusarium oxysporum f. sp. niveum at 1600 mg/L measured 7 days post compound treatment (reference value: 0.42 +/- 0.2 U//min/ml). The format is functional.
Assay [11] shares this test system. In words: Stimulation of proteinase activity in Fusarium oxysporum f. sp. niveum at 1600 mg/L measured 7 days post compound treatment by Tseng and Mount method.
The test system is the same in assay [12]. In words: Growth inhibition of Fusarium oxysporum f. sp. niveum assessed as inhibition of mycelium dry weight at 1600 mg/L measured 7 days post compound treatment. The settings on record: 168 h. In kind it is functional. A digest of the protocol:
(§1)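 Strain NJAUS-1 was grown in 30 mL potato dextrose broth (pH 4.5, HCl), inoculated with a 5 mm plug from a 7-day PDA culture. Flasks were shaken at 170 rpm, 28 °C, for 7 days. Mycelium was filtered and dried at 80 °C for 12 h to constant dry weight. Cinnamic acid was tested at 200–1600 mg L-1; controls received sterile water. Three replicates, mean ± SE.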

The test system is the same in assay [13]. In words: Growth inhibition of Fusarium oxysporum f. sp. niveum assessed as mycelium dry weight at 1600 mg/L measured 7 days post compound treatment (reference value: 0.22 +/- 0.01 g). The format is functional. Put shortly: as §1
Assay [14] shares this test system. In words: Stimulation of pectinase activity in Fusarium oxysporum f. sp. niveum at 1600 mg/L measured 7 days post compound treatment by DNS method (reference value: 0.01 +/- 0.0 U//ml/min). The format is functional.
For assay [15] the test system is unchanged. In words: Stimulation of amylase activity in Fusarium oxysporum f. sp. niveum at 1600 mg/L measured 7 days post compound treatment by DNS method (reference value: 3.7 +/- 0.5 umol/min/ml). In kind it is functional.

For `O=C(O)/C=C/c1ccccc1` [CINNAMIC ACID], the inhibition of growth at 200 µg/mL in the assay on Neurospora crassa was found to be 94%. In addition, the “growth inhibition (GI)” value in [1], in assay [2] and in assay [6] was “Dose-dependent effect” each time. In addition, the Activity turned out to be 0.33 µmol/min/mL in assay [3]; 760% in [4]; 5.2 µmol/min/mL in assay [5]; 2006% in [7]; 13.25 µg/mL in [8]; 0 cm in assay [9]. Besides, the Activity in assay [10] was 3.21 U/min/ml; in assay [11] it was 760%; in assay [13], 0.08 g; in assay [14], 0.052 U/ml/min; in assay [15] it was 4.6 µmol/min/mL. Moreover, the inhibition at 1600 µg/mL in assay [12] came to 63.3%.
